ChEMBL document CHEMBL2046392, “Synthesis and evaluation of carbocyanine dyes as PRMT inhibitors and imaging agents” (Eur J Med Chem, 2012)
pIC50: −log10 of the molar value. The source made the active and inactive calls. The calls are words filed in the database; no cut-off is given here.

Columns and labels:
[1] = target: Protein arginine N-methyltransferase 1 (Homo sapiens) (UniProt Q99873); experiment: Inhibition of His-tagged PRMT1 expressed in Escherichia coli BL21(DE3) cells assessed as residual activity using [14C]-S-adenosyl-L-methionine and histone H4 peptide at 100 uM after 8 mins by scintillation counting
Sequence of Protein arginine N-methyltransferase 1 (Homo sapiens) (Q99873 whole entry, looked up): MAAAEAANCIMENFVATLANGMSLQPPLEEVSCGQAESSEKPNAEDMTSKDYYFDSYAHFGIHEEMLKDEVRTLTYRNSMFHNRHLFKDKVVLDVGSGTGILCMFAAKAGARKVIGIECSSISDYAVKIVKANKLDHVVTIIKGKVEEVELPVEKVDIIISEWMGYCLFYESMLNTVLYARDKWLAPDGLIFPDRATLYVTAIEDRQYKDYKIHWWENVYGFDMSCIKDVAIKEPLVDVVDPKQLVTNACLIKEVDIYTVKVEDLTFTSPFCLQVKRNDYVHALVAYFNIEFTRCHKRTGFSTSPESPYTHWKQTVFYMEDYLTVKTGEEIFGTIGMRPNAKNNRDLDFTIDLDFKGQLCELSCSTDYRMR
Procedure, shortened: (§1)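 50 mM HEPES pH 8.0, 0.5 mM DTT, 1 mM EDTA, 50 mM NaCl, 30°C; 2 μM H4(1-20), 5 μM [14C]AdoMet, inhibitor preincubated 5 min, started with 0.05 μM enzyme, 8 min; P81 filter binding, scintillation.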

[2] = Inhibition of His-tagged PRMT1 Y152A mutant expressed in Escherichia coli BL21(DE3) cells assessed as residual activity using [14C]-S-adenosyl-L-methionine and histone H4 peptide at 4 uM measured after 8 mins by scintillation counting; procedure, shortened: as §1
[3] = target: Protein arginine N-methyltransferase 5 (Homo sapiens, UniProt O14744); experiment: Inhibition of His6X-tagged PRMT5 expressed in Escherichia coli BL21(DE3) cells using [14C]-S-adenosyl-L-methionine and histone H4 peptide after 8 mins by scintillation counting
Sequence of Protein arginine N-methyltransferase 5 (O14744 whole entry): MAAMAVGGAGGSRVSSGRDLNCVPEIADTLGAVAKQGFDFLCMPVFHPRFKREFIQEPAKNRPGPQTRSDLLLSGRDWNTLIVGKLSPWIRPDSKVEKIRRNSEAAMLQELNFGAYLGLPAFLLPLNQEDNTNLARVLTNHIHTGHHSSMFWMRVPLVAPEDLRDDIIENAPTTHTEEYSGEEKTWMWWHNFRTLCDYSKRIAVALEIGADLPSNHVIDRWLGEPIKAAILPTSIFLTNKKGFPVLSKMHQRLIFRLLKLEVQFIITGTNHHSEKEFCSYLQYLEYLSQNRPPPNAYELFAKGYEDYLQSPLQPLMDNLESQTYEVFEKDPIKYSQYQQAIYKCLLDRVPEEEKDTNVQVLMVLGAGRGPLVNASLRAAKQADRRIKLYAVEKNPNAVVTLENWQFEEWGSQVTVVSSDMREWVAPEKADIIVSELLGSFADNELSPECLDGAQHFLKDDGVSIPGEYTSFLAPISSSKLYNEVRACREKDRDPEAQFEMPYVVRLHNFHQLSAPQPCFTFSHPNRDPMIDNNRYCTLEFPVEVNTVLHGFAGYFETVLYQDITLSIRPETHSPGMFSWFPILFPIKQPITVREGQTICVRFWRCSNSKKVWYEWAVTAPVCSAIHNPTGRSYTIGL

[4] = Cellular uptake in human HeLa cell nucleus after 6 hrs by bright field microscopic analysis; type: ADME, cell-based
Procedure, shortened: (§2)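 HeLa cells seeded on coverglass overnight, treated with 0, 2 or 5 μM for 6 h (DMSO control), fixed 10 min in 4% paraformaldehyde at room temperature. Bright-field images under visible light; NIR fluorescence by confocal microscopy with 633 nm excitation and 715–785 nm long-pass emission.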

[5] = Cellular uptake in human HeLa cell cytoplasmic vesicles at 2 to 5 uM after 6 hrs by bright field microscopic analysis; type: ADME, cell-based; procedure, shortened: as §2
[6] = Cellular uptake in human HeLa cell around nucleus at 2 to 5 uM after 6 hrs by fluorescent microscopic analysis; type: ADME, cell-based; procedure, shortened: as §2
[7] = Cellular uptake in human HeLa cell nucleus at 2 to 5 uM after 6 hrs by fluorescent microscopic analysis; type: ADME, cell-based; procedure, shortened: as §2
[8] = Cellular uptake in human HeLa cell cytoplasmic vesicles at 2 to 5 uM after 6 hrs by fluorescent microscopic analysis; type: ADME, cell-based; procedure, shortened: as §2
HeLa [9] = experiment: Cell cycle arrest in human HeLa cells assessed as accumulation at S phase after 24 hrs by propidium iodide staining-based flow cytometric analysis (reference value: 12.2%); type: functional
Procedure, shortened: (§3)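 HeLa cells (1 × 10^6, exponential growth) exposed to compound for 24 or 48 h; collected, fixed in ice-cold 70% ethanol, stored at 4°C, rinsed in PBS, stained with 40 μg/ml propidium iodide plus RNase A; DNA content by flow cytometry, cell-cycle subpopulations as percentages. Tested at 0.3, 1, 2.5 and 5 μM (24 h).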

HeLa [10] = experiment: Cell cycle arrest in human HeLa cells assessed as accumulation at S phase at 1 uM after 24 hrs by propidium iodide staining-based flow cytometric analysis (reference value: 12.2%); type: functional; procedure, shortened: as §3
HeLa [11] = experiment: Cell cycle arrest in human HeLa cells assessed as accumulation at G1 phase at 1 uM after 24 hrs by propidium iodide staining-based flow cytometric analysis (reference value: 57.2%); type: functional; procedure, shortened: as §3
HeLa [12] = experiment: Cell cycle arrest in human HeLa cells assessed as accumulation at G2/M phase at 1 uM after 24 hrs by propidium iodide staining-based flow cytometric analysis (reference value: 29.2%); type: functional; procedure, shortened: as §3
HeLa [13] = experiment: Induction of apoptosis in human HeLa cells assessed as increase in sub-G1 peak at 2.5 to 5 uM after 48 hrs by propidium iodide staining-based flow cytometric analysis; type: functional, cell-based; procedure, shortened: as §3
[14] = target: Protein arginine N-methyltransferase 1 (Homo sapiens) (UniProt Q99873); conditions: 4 uM
[15] = target: Protein arginine N-methyltransferase 3 (Homo sapiens, UniProt O60678); experiment: Inhibition of His6X-tagged PRMT3 expressed in Escherichia coli BL21(DE3) cells using [14C]-S-adenosyl-L-methionine and R4 peptide after 8 mins by scintillation counting
Sequence of Protein arginine N-methyltransferase 3 (O60678 whole entry): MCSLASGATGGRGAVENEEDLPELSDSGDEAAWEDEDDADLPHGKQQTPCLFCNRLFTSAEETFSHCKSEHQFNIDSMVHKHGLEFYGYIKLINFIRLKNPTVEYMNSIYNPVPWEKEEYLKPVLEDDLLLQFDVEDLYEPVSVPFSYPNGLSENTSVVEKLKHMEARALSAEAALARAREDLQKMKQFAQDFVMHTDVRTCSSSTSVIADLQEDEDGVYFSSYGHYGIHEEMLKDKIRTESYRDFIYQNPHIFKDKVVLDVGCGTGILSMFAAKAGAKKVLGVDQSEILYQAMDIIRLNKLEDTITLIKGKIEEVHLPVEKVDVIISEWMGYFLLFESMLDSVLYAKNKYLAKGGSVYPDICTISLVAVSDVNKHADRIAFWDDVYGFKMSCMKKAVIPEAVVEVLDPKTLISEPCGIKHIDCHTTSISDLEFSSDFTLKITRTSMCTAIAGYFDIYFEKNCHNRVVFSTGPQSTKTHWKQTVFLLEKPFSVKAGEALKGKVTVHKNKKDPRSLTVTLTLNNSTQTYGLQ

[16] = target: Protein arginine N-methyltransferase 6 (Homo sapiens, UniProt Q96LA8); experiment: Inhibition of His6X-tagged PRMT6 expressed in Escherichia coli BL21(DE3) cells using [14C]-S-adenosyl-L-methionine and histone H3(1-31) peptide after 8 mins by scintillation counting
Sequence of Protein arginine N-methyltransferase 6 (Q96LA8 whole entry): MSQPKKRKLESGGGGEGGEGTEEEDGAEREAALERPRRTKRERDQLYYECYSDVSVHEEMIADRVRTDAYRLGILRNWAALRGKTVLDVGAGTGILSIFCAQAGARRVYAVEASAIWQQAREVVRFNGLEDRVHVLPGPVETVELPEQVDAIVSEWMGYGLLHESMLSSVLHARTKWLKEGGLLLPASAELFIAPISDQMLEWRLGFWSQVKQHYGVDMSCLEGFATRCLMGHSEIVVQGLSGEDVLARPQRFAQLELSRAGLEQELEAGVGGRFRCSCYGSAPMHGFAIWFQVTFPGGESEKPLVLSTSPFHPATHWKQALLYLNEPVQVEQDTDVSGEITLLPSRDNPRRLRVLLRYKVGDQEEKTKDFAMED

Row | Activity [1] [%] | pIC50 [3] | Drug uptake [4] | Drug uptake [5] | Drug uptake [6] | Drug uptake [7] | Drug uptake [8] | inhibition [14] [%] | pIC50 [15] | pIC50 [16] | Structure (SMILES) | inhibition [2] | Activity (HeLa [9]) | Activity (HeLa [10]) [%] | Activity (HeLa [11]) [%] | Activity (HeLa [12]) [%] | Activity (HeLa [13])
1 | 80 |  |  |  |  |  |  |  |  |  | CN1\C(=C/C=C(Cl)/C=C/C2=[N+](C)c3ccccc3C2(C)C)C(C)(C)c2ccccc21 |  |  |  |  |  | 
2 | 95 |  |  |  |  |  |  |  |  |  | COc1ccc2c(c1)C(C)(C)C(/C=C/C=C/C=C1\N(C)c3ccc(OC)cc3C1(C)C)=[N+]2C |  |  |  |  |  | 
3 |  | 5.04 | Dose-dependent effect | Active | Active | Active | Active | 92 | 5.08 | 4.90 | CCn1/c(=C\C=C\C2=[N+](CC)c3cccc4cccc2c34)c2cccc3cccc1c32.[I-] | Active | Active | 56.5 | 23.6 | 13.9 | Active
